Results as given in ChEMBL document CHEMBL3784971, “Synthesis, characterization, antimicrobial and biofilm inhibitory studies of new esterquats” (Bioorg Med Chem Lett, 2016).

Assays:
Staphylococcus aureus [1] = assay: Antimicrobial activity against Staphylococcus aureus MTCC 96 assessed as growth inhibition after 24 hrs by agar well diffusion method; assay type: functional; conditions: MTCC 96, 24 h
Bacillus subtilis [2] = assay: Antimicrobial activity against Bacillus subtilis MTCC 121 assessed as growth inhibition after 24 hrs by agar well diffusion method; assay type: functional; conditions: MTCC 121, 24 h
Staphylococcus aureus [3] = assay: Antimicrobial activity against Staphylococcus aureus MLS16 MTCC 2940 assessed as growth inhibition after 24 hrs by agar well diffusion method; assay type: functional; conditions: MLS16 MTCC 2940, 24 h
Micrococcus luteus [4] = assay: Antimicrobial activity against Micrococcus luteus MTCC 2470 assessed as growth inhibition after 24 hrs by agar well diffusion method; assay type: functional; conditions: MTCC 2470, 24 h
Raoultella planticola [5] = assay: Antimicrobial activity against Klebsiella planticola MTCC 530 assessed as growth inhibition after 24 hrs by agar well diffusion method; assay type: functional; conditions: MTCC 530, 24 h
Escherichia coli [6] = assay: Antimicrobial activity against Escherichia coli MTCC 739 assessed as growth inhibition after 24 hrs by agar well diffusion method; assay type: functional; conditions: MTCC 739, 24 h
Pseudomonas aeruginosa = assay: Antimicrobial activity against Pseudomonas aeruginosa MTCC 2453 assessed as growth inhibition after 24 hrs by agar well diffusion method; assay type: functional; conditions: MTCC 2453, 24 h
Candida albicans [7] = assay: Antimicrobial activity against Candida albicans MTCC 3017 assessed as growth inhibition after 24 hrs by agar well diffusion method; assay type: functional; conditions: MTCC 3017, 24 h
Candida albicans [8] = assay: Antimicrobial activity against Candida albicans MTCC 183 assessed as growth inhibition after 24 hrs by agar well diffusion method; assay type: functional; conditions: MTCC 183, 24 h
Candida albicans [9] = assay: Antimicrobial activity against Candida albicans MTCC 227 assessed as growth inhibition after 24 hrs by agar well diffusion method; assay type: functional; conditions: MTCC 227, 24 h
Candida albicans [10] = assay: Antimicrobial activity against Candida albicans MTCC 854 assessed as growth inhibition after 24 hrs by agar well diffusion method; assay type: functional; conditions: MTCC 854, 24 h
Candida albicans [11] = assay: Antimicrobial activity against Candida albicans MTCC 1637 assessed as growth inhibition after 24 hrs by agar well diffusion method; assay type: functional; conditions: MTCC 1637, 24 h
Candida albicans [12] = assay: Antimicrobial activity against Candida albicans MTCC 3018 assessed as growth inhibition after 24 hrs by agar well diffusion method; assay type: functional; conditions: MTCC 3018, 24 h
Candida albicans [13] = assay: Antimicrobial activity against Candida albicans MTCC 3958 assessed as growth inhibition after 24 hrs by agar well diffusion method; assay type: functional; conditions: MTCC 3958, 24 h
Candida albicans [14] = assay: Antimicrobial activity against Candida albicans MTCC 4748 assessed as growth inhibition after 24 hrs by agar well diffusion method; assay type: functional; conditions: MTCC 4748, 24 h
Candida albicans [15] = assay: Antimicrobial activity against Candida albicans MTCC 7315 assessed as growth inhibition after 24 hrs by agar well diffusion method; assay type: functional; conditions: MTCC 7315, 24 h
Candida parapsilosis [16] = assay: Antimicrobial activity against Candida parapsilosis MTCC 1744 assessed as growth inhibition after 24 hrs by agar well diffusion method; assay type: functional; conditions: Lodderomyces parapsilosis, MTCC 1744, 24 h
[Candida] aaseri [17] = Antimicrobial activity against Candida aaseri MTCC 1962 assessed as growth inhibition after 24 hrs by agar well diffusion method; assay type: functional; conditions: Yamadazyma aaseri, MTCC 1962, 24 h
Nakaseomyces glabratus [18] = assay: Antimicrobial activity against Candida glabrata MTCC 3019 assessed as growth inhibition after 24 hrs by agar well diffusion method; assay type: functional; conditions: MTCC 3019, 24 h
Pichia kudriavzevii [19] = assay: Antimicrobial activity against Candida krusei MTCC 3020 assessed as growth inhibition after 24 hrs by agar well diffusion method; assay type: functional; conditions: MTCC 3020, 24 h
Pichia sporocuriosa [20] = assay: Antimicrobial activity against Issatchenkia hanoiensis MTCC 4755 assessed as growth inhibition after 24 hrs by agar well diffusion method; assay type: functional; conditions: MTCC 4755, 24 h
Staphylococcus aureus [21] = assay: Bactericidal activity against Staphylococcus aureus MTCC 96 after 24 hrs by serial dilution method; assay type: functional; conditions: MTCC 96, 24 h
Bacillus subtilis [22] = assay: Bactericidal activity against Bacillus subtilis MTCC 121 after 24 hrs by serial dilution method; assay type: functional; conditions: MTCC 121, 24 h
Staphylococcus aureus [23] = assay: Bactericidal activity against Staphylococcus aureus MLS16 MTCC 2940 after 24 hrs by serial dilution method; assay type: functional; conditions: MLS16 MTCC 2940, 24 h
Micrococcus luteus [24] = assay: Bactericidal activity against Micrococcus luteus MTCC 2470 after 24 hrs by serial dilution method; assay type: functional; conditions: MTCC 2470, 24 h
Raoultella planticola [25] = assay: Bactericidal activity against Klebsiella planticola MTCC 530 after 24 hrs by serial dilution method; assay type: functional; conditions: MTCC 530, 24 h
Escherichia coli [26] = assay: Bactericidal activity against Escherichia coli MTCC 739 after 24 hrs by serial dilution method; assay type: functional; conditions: MTCC 739, 24 h
Candida albicans [27] = assay: Fungicidal activity against Candida albicans MTCC 3017 after 24 hrs by serial dilution method; assay type: functional; conditions: MTCC 3017, 24 h
Candida albicans [28] = assay: Fungicidal activity against Candida albicans MTCC 183 after 24 hrs by serial dilution method; assay type: functional; conditions: MTCC 183, 24 h
Candida albicans [29] = assay: Fungicidal activity against Candida albicans MTCC 227 after 24 hrs by serial dilution method; assay type: functional; conditions: MTCC 227, 24 h
Candida albicans [30] = assay: Fungicidal activity against Candida albicans MTCC 854 after 24 hrs by serial dilution method; assay type: functional; conditions: MTCC 854, 24 h
Candida albicans [31] = assay: Fungicidal activity against Candida albicans MTCC 1637 after 24 hrs by serial dilution method; assay type: functional; conditions: MTCC 1637, 24 h
Candida albicans [32] = assay: Fungicidal activity against Candida albicans MTCC 3018 after 24 hrs by serial dilution method; assay type: functional; conditions: MTCC 3018, 24 h
Candida albicans [33] = assay: Fungicidal activity against Candida albicans MTCC 3958 after 24 hrs by serial dilution method; assay type: functional; conditions: MTCC 3958, 24 h
Candida albicans [34] = assay: Fungicidal activity against Candida albicans MTCC 4748 after 24 hrs by serial dilution method; assay type: functional; conditions: MTCC 4748, 24 h
Candida albicans [35] = assay: Fungicidal activity against Candida albicans MTCC 7315 after 24 hrs by serial dilution method; assay type: functional; conditions: MTCC 7315, 24 h
Candida parapsilosis [36] = assay: Fungicidal activity against Candida parapsilosis MTCC 1744 after 24 hrs by serial dilution method; assay type: functional; conditions: Lodderomyces parapsilosis, MTCC 1744, 24 h
[Candida] aaseri [37] = Fungicidal activity against Candida aaseri MTCC 1962 after 24 hrs by serial dilution method; assay type: functional; conditions: Yamadazyma aaseri, MTCC 1962, 24 h
Nakaseomyces glabratus [38] = assay: Fungicidal activity against Candida glabrata MTCC 3019 after 24 hrs by serial dilution method; assay type: functional; conditions: MTCC 3019, 24 h
Pichia kudriavzevii [39] = assay: Fungicidal activity against Candida krusei MTCC 3020 after 24 hrs by serial dilution method; assay type: functional; conditions: MTCC 3020, 24 h
Pichia sporocuriosa [40] = assay: Fungicidal activity against Issatchenkia hanoiensis MTCC 4755 after 24 hrs by serial dilution method; assay type: functional; conditions: MTCC 4755, 24 h
Staphylococcus aureus [41] = assay: Antibiofilm activity against Staphylococcus aureus MTCC 96 after 24 hrs by crystal violet staining based assay; assay type: functional, organism-based; conditions: MTCC 96, 24 h
How it was run: (§1)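 Biofilm inhibition tested for amine esters and esterquats. IC50 values (µg/mL) are the mean of three determinations, with ciprofloxacin as reference.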

Bacillus subtilis [42] = assay: Antibiofilm activity against Bacillus subtilis MTCC 121 after 24 hrs by crystal violet staining based assay; assay type: functional, organism-based; conditions: MTCC 121, 24 h; how it was run: as §1
Staphylococcus aureus [43] = assay: Antibiofilm activity against Staphylococcus aureus MLS16 MTCC 2940 after 24 hrs by crystal violet staining based assay; assay type: functional, organism-based; conditions: MLS16 MTCC 2940, 24 h; how it was run: as §1
Micrococcus luteus [44] = assay: Antibiofilm activity against Micrococcus luteus MTCC 2470 after 24 hrs by crystal violet staining based assay; assay type: functional, organism-based; conditions: MTCC 2470, 24 h; how it was run: as §1

COC(=O)CCCCCCCCCC[N+](C)(C1CCCCC1)C1CCCCC1.[Cl-]
MIC (Staphylococcus aureus [1]): 3.9 µg/mL
MIC (Bacillus subtilis [2]): 7.8 µg/mL
MIC (Staphylococcus aureus [3]): 3.9 µg/mL
MIC (Micrococcus luteus [4]): 7.8 µg/mL
MIC (Raoultella planticola [5]): > 125 µg/mL
MIC (Escherichia coli [6]): > 125 µg/mL
MIC (Pseudomonas aeruginosa): > 125 µg/mL
MIC (Candida albicans [7]): 15.6 µg/mL
MIC (Candida albicans [8]): 15.6 µg/mL
MIC (Candida albicans [9]): 15.6 µg/mL
MIC (Candida albicans [10]): 31.2 µg/mL
MIC (Candida albicans [11]): 31.2 µg/mL
MIC (Candida albicans [12]): 15.6 µg/mL
MIC (Candida albicans [13]): 15.6 µg/mL
MIC (Candida albicans [14]): 15.6 µg/mL
MIC (Candida albicans [15]): 15.6 µg/mL
MIC (Candida parapsilosis [16]): 15.6 µg/mL
MIC ([Candida] aaseri [17]): 15.6 µg/mL
MIC (Nakaseomyces glabratus [18]): 31.2 µg/mL
MIC (Pichia kudriavzevii [19]): 31.2 µg/mL
MIC (Pichia sporocuriosa [20]): 15.6 µg/mL
MBC (Staphylococcus aureus [21]): 7.8 µg/mL
MBC (Bacillus subtilis [22]): 15.6 µg/mL
MBC (Staphylococcus aureus [23]): 7.8 µg/mL
MBC (Micrococcus luteus [24]): 7.8 µg/mL
MBC (Raoultella planticola [25]): > 125 µg/mL
MBC (Escherichia coli [26]): > 125 µg/mL
MFC (Candida albicans [27]): 31.2 µg/mL
MFC (Candida albicans [28]): 62.5 µg/mL
MFC (Candida albicans [29]): 31.2 µg/mL
MFC (Candida albicans [30]): 31.2 µg/mL
MFC (Candida albicans [31]): 31.2 µg/mL
MFC (Candida albicans [32]): 62.5 µg/mL
MFC (Candida albicans [33]): 31.2 µg/mL
MFC (Candida albicans [34]): 31.2 µg/mL
MFC (Candida albicans [35]): 31.2 µg/mL
MFC (Candida parapsilosis [36]): 62.5 µg/mL
MFC ([Candida] aaseri [37]): 31.2 µg/mL
MFC (Nakaseomyces glabratus [38]): 62.5 µg/mL
MFC (Pichia kudriavzevii [39]): 62.5 µg/mL
MFC (Pichia sporocuriosa [40]): 31.2 µg/mL
IC50 (Staphylococcus aureus [41]): 2.5 µg/mL
IC50 (Bacillus subtilis [42]): 4.4 µg/mL
IC50 (Staphylococcus aureus [43]): 3.6 µg/mL
IC50 (Micrococcus luteus [44]): 2.5 µg/mL
